High-throughput results as filed in PubChem.
Rpn11 inh – blocks the human proteasome subunit Rpn11 | O00487 | human 26S proteasome, Ub4-pepOG fluorescence polarization; 20S core pre-blocked with epoxomicin | calls only at 20 µM | 360,000 tested, 0.59% active;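 active = inhibition at 20 µM, scaled to each plate's controls, above about 33%, limit read from the data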
CSN inh – CSN deneddylation inhibition; AID 651999; inhibition, % at 12.5 µM; 360,000 tested, 0.38% active; Purified CSN, SCF-Nedd8-OG deneddylation, fluorescence polarization; Q92905;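 active = pattern-corrected inhibition above about 35%, with an unprinted fluorescence ratio check between 0.5 and 1.5, limit read from the data, passing the limit was not always enough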;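 note: 0% = enzyme with substrate and 100% = substrate without enzyme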
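test system = HEK293T-derived human Csn5 enzyme | amount = 0.24 nM Csn5 enzyme, final concentration | medium = Tris/NaCl/DTT buffer, pH 7.5 | schedule = 90 min reaction at room temperature | signal = FP | evaluation = inhibition of Csn5 cleavage, % | compound dosing = single dose of 12.5 µM compound with 0.25% DMSO | probe or stimulus = 10 nM SCFSkp2-Nedd8OG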
TPT1 inhibitor – blocks Candida albicans tRNA 2'-phosphotransferase; recombinant caTPT1, FP RNA substrate dephosphorylation; inhibition, % at 5 µM; 300,000 tested, 0.81% active;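 active = inhibition above the mean of all tested compounds plus 3 SD, set per screening campaign, cut at about 24% in these data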;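 note: plate controls were DMSO alone for no effect and ferristatin control at 100 nM for full effect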
HNF4A DNA FP – change in binding of human HNF4 alpha to DNA | activity change, % at 10 µM | AID 1224865 | 360,000 tested, 0.3% active | HNF4a-FITC DNA binding, fluorescence polarization, 1 h; in the data active = activity change above about 30%, passing the limit was not always enough
IDE inh – inhibits human insulin-degrading enzyme in HEK cells; P14735; FAbetaB cleavage, fluorescence polarization; inhibition, % at 5.59 µM; 320,000 tested, 0.41% active; AID 434962;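 active = percent inhibition above the average of all tested compounds plus 3 SD, set per screening campaign, cut at about 16% in these data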;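 note: IDE supplied by intact live HEK cells; FP after avidin binding of uncleaved biotin substrate so inhibition keeps polarization high; 0% = DMSO wells and 100% = 60 µM reference IDE inhibitor Ii1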
Target sequence (P14735 whole entry, looked up): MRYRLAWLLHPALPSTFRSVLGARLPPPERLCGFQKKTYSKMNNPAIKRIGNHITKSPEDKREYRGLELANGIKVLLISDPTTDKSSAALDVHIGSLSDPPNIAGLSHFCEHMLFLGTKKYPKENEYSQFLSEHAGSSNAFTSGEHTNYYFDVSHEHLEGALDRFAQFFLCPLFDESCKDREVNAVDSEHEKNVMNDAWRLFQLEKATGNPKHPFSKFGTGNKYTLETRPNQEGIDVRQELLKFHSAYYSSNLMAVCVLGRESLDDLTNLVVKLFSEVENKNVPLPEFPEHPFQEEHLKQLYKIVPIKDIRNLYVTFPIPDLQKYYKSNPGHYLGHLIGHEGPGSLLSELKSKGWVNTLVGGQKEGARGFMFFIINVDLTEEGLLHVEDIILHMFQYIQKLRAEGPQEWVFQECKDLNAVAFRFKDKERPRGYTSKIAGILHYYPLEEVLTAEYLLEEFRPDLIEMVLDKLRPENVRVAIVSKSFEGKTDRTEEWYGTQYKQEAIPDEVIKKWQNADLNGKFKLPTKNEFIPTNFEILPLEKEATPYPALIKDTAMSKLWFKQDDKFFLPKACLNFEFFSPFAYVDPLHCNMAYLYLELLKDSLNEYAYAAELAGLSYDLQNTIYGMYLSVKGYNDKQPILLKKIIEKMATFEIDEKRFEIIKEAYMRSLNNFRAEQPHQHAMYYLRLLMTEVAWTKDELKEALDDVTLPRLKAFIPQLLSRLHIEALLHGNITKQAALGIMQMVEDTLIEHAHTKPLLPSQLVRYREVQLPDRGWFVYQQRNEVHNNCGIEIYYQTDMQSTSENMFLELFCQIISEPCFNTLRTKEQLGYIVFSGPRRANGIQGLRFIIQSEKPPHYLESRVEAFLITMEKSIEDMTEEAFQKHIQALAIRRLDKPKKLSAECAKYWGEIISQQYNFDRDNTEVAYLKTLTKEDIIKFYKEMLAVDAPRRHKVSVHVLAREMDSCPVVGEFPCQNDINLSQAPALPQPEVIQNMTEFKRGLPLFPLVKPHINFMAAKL
IDE act – boosts human insulin-degrading enzyme activity in HEK cells; FAbeta-B cleavage, fluorescence polarization; 0% vehicle, 100% cell-free pure enzyme wells; 340,000 tested, 0.073% active; P14735; activation, % at 5.96 µM;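 active = activation above the mean of all tested compounds plus 3 SD, set per screening campaign, cut at about 17% in these data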
caTPT1 confirm – TPT1 (C. albicans) inhibition, confirmation | 2,400 tested, 74% active | shares compounds with TPT1 inhibitor | inhibition, % at 5 µM | recombinant caTPT1, fluorescence polarization, RNase T1 coupled;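 active = inhibition above the primary screen limit, the mean inhibition of all tested compounds plus 3 SD, cut at about 25% in these data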
RNase T1 inh – counter-screen for TPT1 inhibitors: inhibitors of Aspergillus oryzae RNase T1 | 2,400 tested, 83% active | RNase T1 cleavage, fluorescence polarization, 1536-well | AID 2153 | shares compounds with TPT1 inhibitor | inhibition, % at 5 µM;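 active = inhibition above the solvent-only control well mean plus 3 SD, limit set per screening run, cut at about 23% in these data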;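 note: plate controls were DMSO wells with enzyme for no effect and wells without RNase T1 for full effect; inhibitors block cleavage so intact labeled substrate keeps polarization high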
IDE inh confirm – confirmation of human insulin-degrading enzyme inhibitors in cells; shares compounds with IDE inh; inhibition, % at 5.59 µM; 1,200 tested, 51% active; HEK cells, FAbetaB cleavage, fluorescence polarization;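 active = mean inhibition across triplicate wells above the cutoff set by the earlier primary insulin-degrading enzyme screen, cut at about 16% in these data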;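 note: 0% = DMSO wells and 100% = 60 µM reference IDE inhibitor Ii1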
HEK cytotox – HEK cell cytotoxicity, counter-screen for IDE inhibitors | 1,200 tested, 28% active | inhibition, % at 5.59 µM | HEK293 cytotoxicity, ATP luminescence | shares compounds with IDE inh; in the data active = inhibition above about 22%;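 note: 0% = vehicle wells and 100% = reference cytotoxic drug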
Rpn11 inh conf – Rpn11 inhibition confirmation, single concentration | shares compounds with Rpn11 inh | purified human 26S proteasome, Ub4-pepOG fluorescence polarization; proteasome pretreated with epoxomicin | inhibition, % at 20 µM | 1,900 tested, 29% active | AID 602318
MMP-2 counter-1 – counter-screen for RPN11 inhibitors: inhibition of human MMP-2. inhibition, % at 20 µM. 1,900 tested, 4% active. recombinant MMP-2, FRET peptide cleavage fluorescence. shares compounds with Rpn11 inh;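 note: human MMP-2 activated beforehand with APMA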
Thrombin inh – thrombin (bovine) inhibition counter-screen; shares compounds with Rpn11 inh; bovine thrombin cleavage of Ub4-pepOG, fluorescence polarization; inhibition, % at 20 µM; 1,900 tested, 13% active; AID 602333;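 active = mean inhibition at least 40% at 20 µM, or signal 3 deviations below plate average, so some actives read negative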;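 note: plate controls were thrombin with DMSO for no effect and buffer wells lacking thrombin for full effect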
CSN5 deneddyl – Csn5 (human) deneddylation inhibition, single-concentration validation | shares compounds with CSN inh | Csn5 deneddylation of SCF-Nedd8OG, fluorescence polarization, 90 min | inhibition, % at 16.6 µM | 540 tested, 62% active; in the data active = inhibition above about 50%;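 note: 0% = DMSO with enzyme and 100% = no enzyme wells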
MMP-2 counter-2 – blocks human MMP-2 in a CSN deneddylation counter-screen | shares compounds with CSN inh | recombinant MMP-2, FRET substrate fluorescence, 60 min | inhibition, % at 16.6 µM | 540 tested, 33% active;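 active = corrected plate-normalized z-score of 5 or more, or -5 or less, or inhibition of 15% or more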;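 note: plate controls were DMSO wells with enzyme for no effect and buffer wells lacking MMP-2 for full effect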
Thrombin counter – blocks bovine thrombin in a CSN deneddylation counter-screen | 540 tested, 49% active | shares compounds with CSN inh | inhibition, % at 16.6 µM | bovine thrombin cleavage of Ub4-pepOG, fluorescence polarization | AID 720656;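 active = inhibition at or above a set limit, with a fluorescence interference ratio between 0.5 and a set maximum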
* hit, by the source's call. Hits are enriched below; roughly 1.7% of the tested compounds scored in any of these assays. Cut-off read from the data, not from the text of the source, unless noted: active = inhibition above about 40%; inactive = the rest.

`COc1ccccc1N1N=C(c2ccc([N+](=O)[O-])cc2)CC1c1ccccc1` (configuration not stated) gave CSN inh 38*, TPT1 inhibitor 52*, HNF4A DNA FP 47*, IDE inh 9, IDE act 1, caTPT1 confirm 46*, RNase T1 inh 57*, CSN5 deneddyl 107*, MMP-2 counter-2 0 and Thrombin counter 25*.
For C/C(=N/NC(=O)CNC(=O)Cc1ccccc1)c1ccc(Cl)cc1 the results were Rpn11 inh inactive, CSN inh 0, TPT1 inhibitor -4, HNF4A DNA FP 2 and IDE inh 0.
Screening CCN1C(=O)/C(=C/C=C2\N(CC)c3cc(S(=O)(=O)N(C)C)ccc3N2c2ccccc2)SC1=S returned CSN inh 75*, TPT1 inhibitor 136*, HNF4A DNA FP 133, IDE inh 18*, IDE act -37, caTPT1 confirm 94*, RNase T1 inh 94*, IDE inh confirm 74*, HEK cytotox 32*, CSN5 deneddyl 63*, MMP-2 counter-2 -6 and Thrombin counter 34*.
For CSc1ccc(C2C(C#N)=C(N)N(c3ccccc3)C3=C2C(=O)CCC3)cc1 (configuration not stated) the results were Rpn11 inh inactive, CSN inh 4, TPT1 inhibitor 0, HNF4A DNA FP 2, IDE inh 2 and IDE act -6.
Screening Cc1[nH]c2ccccc2c1/C=N/Nc1ccc([N+](=O)[O-])cc1 returned Rpn11 inh active, CSN inh 49*, TPT1 inhibitor 95*, HNF4A DNA FP 68*, IDE inh 2, IDE act -3, caTPT1 confirm 100*, RNase T1 inh 102*, Rpn11 inh conf 83*, MMP-2 counter-1 -28, Thrombin inh 81*, CSN5 deneddyl 75*, MMP-2 counter-2 5 and Thrombin counter 44*.
Screening CC(/C=C\c1ccccc1)=C/C(=O)O returned Rpn11 inh inactive, CSN inh -3, TPT1 inhibitor -3, HNF4A DNA FP 1, IDE inh 5 and IDE act 7.
Screening O=C(/C=C/c1ccc([N+](=O)[O-])cc1)/C=C/c1ccco1 returned Rpn11 inh inactive, CSN inh 46*, TPT1 inhibitor 27*, HNF4A DNA FP -24, IDE inh 5, IDE act 2, caTPT1 confirm 24, RNase T1 inh 31*, CSN5 deneddyl 77*, MMP-2 counter-2 10 and Thrombin counter 9.
`O=C1Nc2ccc(Br)cc2C12NNc1ccccc1O2` (configuration not stated) gave CSN inh 52*, TPT1 inhibitor 83*, HNF4A DNA FP 95, IDE inh 3, IDE act 7, caTPT1 confirm 105*, RNase T1 inh 110*, CSN5 deneddyl 129*, MMP-2 counter-2 -15 and Thrombin counter 17*.
O=C(/C=C/c1ccccc1)c1cc(Br)ccc(=O)c1O was read as Rpn11 inh inactive, CSN inh 34, TPT1 inhibitor 17, HNF4A DNA FP 3, IDE inh -1 and IDE act 3.
For CCS(=O)(=O)c1nn2c(N)c(/C=C3/C=CC(=O)C(OC)=C3)c(=O)nc2s1 the results were CSN inh 44*, TPT1 inhibitor 35*, HNF4A DNA FP 31, IDE inh 24*, IDE act -95, caTPT1 confirm 86*, RNase T1 inh 92*, IDE inh confirm 157*, HEK cytotox 13, CSN5 deneddyl 55*, MMP-2 counter-2 5 and Thrombin counter 52*.
O=C1/C(=C/c2ccc(O)cc2)SC(=S)N1CC1CCCO1 (configuration not stated) was read as CSN inh 94*, TPT1 inhibitor 75*, HNF4A DNA FP 91*, IDE inh 87*, IDE act -119, caTPT1 confirm 81*, RNase T1 inh 83*, IDE inh confirm 167*, HEK cytotox 12, CSN5 deneddyl 44, MMP-2 counter-2 -22 and Thrombin counter 46.
`Cc1nc(SCc2nc3ccc(C(F)(F)F)cc3[nH]2)c2oc3ccccc3c2n1` gave Rpn11 inh inactive, CSN inh 6, HNF4A DNA FP 1, IDE inh 1 and IDE act 1.
Screening Cc1cc(/C=C2\SC(=S)NC2=O)c(C)n1-c1ccccc1 returned Rpn11 inh active, CSN inh 40*, TPT1 inhibitor 73*, HNF4A DNA FP 75*, IDE inh 13, caTPT1 confirm 69*, RNase T1 inh 83*, Rpn11 inh conf 77*, MMP-2 counter-1 28, Thrombin inh 60*, CSN5 deneddyl 61*, MMP-2 counter-2 23* and Thrombin counter 31*.
`CC(C)OC(=O)CNc1n[nH]c(=S)[nH]c1=O` gave Rpn11 inh inactive, CSN inh -6, HNF4A DNA FP 3 and IDE act -2.
